Experiments:
Liver microsomes = assay: Metabolic stability in human liver microsomes at 1 uM after 60 mins by LC/MS/MS analysis; settings: 1 h
[1] = Plasma concentration in CD1 mouse at 1 mg/kg, iv at 6 hrs
CHO-2B7 [2] = assay: Modulation of gamma secretase in CHO-2B7 cells assessed as reduction in amyloid beta 40 level at 20 uM after 5 hrs by MSD ELISA; format: cell-based; parameters: scale not given: the % may be the effect or the level left; settings: Cricetulus griseus
[3] = Modulation of gamma secretase in CHO-2B7 cells assessed as reduction in amyloid beta 42 level after 5 hrs by MSD ELISA; format: cell-based; settings: Cricetulus griseus, CHO-2B7, 5 h
[4] = Ratio of drug uptake in brain to plasma in CD1 mouse at 1 mg/kg, iv at 6 hrs; settings: brain and plasma
[5] = Drug uptake in CD1 mouse brain at 1 mg/kg, iv at 6 hrs
[6] = Modulation of gamma-secretase assessed as reduction in amyloid beta 42 level by cell based assay
[7] = Modulation of gamma-secretase assessed as increase in amyloid beta 38 level at 800 nM by cell based assay relative to control
[8] = Modulation of gamma-secretase assessed as reduction in amyloid beta 40 level by cell based assay
[9] = Modulation of gamma secretase in CHO-2B7 cells assessed as reduction in amyloid beta 40 level after 5 hrs by MSD ELISA; format: cell-based; settings: Cricetulus griseus, CHO-2B7, 5 h
[10] = Metabolic stability in human liver microsomes assessed as compound remaining at 1 uM at 60 mins by LC/MS/MS analysis in absence of NADPH; format: ADME, Microsome; settings: liver microsomes, read-out: Stability
Summary of the method: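 Human liver microsomes were run without NADPH as a qualitative read of susceptibility to enzymatic hydrolysis. The read-out was percent parent remaining at 60 min.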

[11] = Metabolic stability in human liver microsomes assessed as compound remaining at 1 uM at 60 mins by LC/MS/MS analysis in presence of NADPH; format: ADME, Microsome; settings: read-out: Stability
[12] = Drug uptake in CD1 mouse brain at 3 mg/kg, iv at 6 hrs; format: ADME, organism-based; parameters: dose 3 mg/kg, route intravenous; settings: read-out: Drug uptake
Summary of the method: (§1)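 CD-1 mice dosed by the IV route. Plasma and brain drug concentrations were measured at 6 h post dose, or at 2 h for one analogue. The brain-to-plasma ratio was calculated from these concentrations and used to rank CNS penetration.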

[13] = Plasma concentration in CD1 mouse at 3 mg/kg, iv at 6 hrs; format: ADME, organism-based; parameters: dose 3 mg/kg, route intravenous; summary of the method: as §1
[14] = Ratio of drug uptake in brain to plasma in CD1 mouse at 3 mg/kg, iv at 6 hrs; format: ADME, organism-based; parameters: dose 3 mg/kg, route intravenous; settings: brain and plasma, read-out: BPR; summary of the method: as §1
CHO-2B7 [15] = assay: Modulation of gamma secretase in CHO-2B7 cells assessed as reduction in amyloid beta 42 level at 20 uM after 5 hrs by MSD ELISA; format: cell-based; parameters: scale not given: the % may be the effect or the level left; settings: Cricetulus griseus
CHO-2B7 [16] = assay: Modulation of gamma secretase in CHO-2B7 cells assessed as reduction in amyloid beta 40 level at 20 mM after 5 hrs by MSD ELISA; format: cell-based; parameters: scale not given: the % may be the effect or the level left; settings: Cricetulus griseus

SMILES	Stability (Liver microsomes)	concentration at 6 h [1] [nM]	IC50 [3] [nM]	Kp at 6 h [4]	concentration at 6 h [5] [nM]	IC50 [9] [nM]	remaining at 1 h, 1 µM [10] [%]	other results
CCO[C@@H]([C@H]1C[C@@H](C)[C@H]2[C@H](O1)[C@H](O)[C@@]1(C)[C@@H]3CC[C@H]4C(C)(C)[C@@H](OC(=O)N5CCN(CCOC)CC5)CC[C@@]45C[C@@]35CC[C@]21C)C(C)(C)O	Stable	261	320	0.03	8			Activity (CHO-2B7 [2]): 51%
CC(C)C[C@H](C(=O)O)c1cc(-c2ccc(C(F)(F)F)cc2)cc(-c2ccc(C(F)(F)F)cc2)c1								IC50 [6]: 260 nM; Activity [7]: 240%; IC50 [8]: 9100 nM
CCO[C@@H]([C@H]1C[C@@H](C)[C@H]2[C@H](O1)[C@H](O)[C@@]1(C)[C@@H]3CC[C@H]4C(C)(C)[C@@H](OC(=O)N(C)C5CN(C)C5)CC[C@@]45C[C@@]35CC[C@]21C)C(C)(C)O	Stable	566	61	0.1	56	4300		
CC(C)CC[C@H](c1ccc(Cl)cc1)N1CC[C@@H](CC(=O)O)C[C@H]1c1ccc(C(F)(F)F)cc1								IC50 [6]: 100 nM; Activity [7]: 280%; IC50 [8]: 8400 nM
CC(=O)O[C@@H]([C@H]1C[C@@H](C)[C@H]2[C@H](O1)[C@H](O)[C@@]1(C)[C@@H]3CC[C@H]4C(C)(C)[C@@H](O[C@H]5CNCCO5)CC[C@@]45C[C@@]35CC[C@]21C)C(C)(C)O			70			2200	7	remaining at 1 h, 1 µM [11]: 3%
COc1cc(/C=C2\CCCN([C@@H](C)c3ccc(F)cc3)C2=O)ccc1-n1cnc(C)c1								IC50 [6]: 62 nM; Activity [7]: 280%; IC50 [8]: 280 nM
CCO[C@@H]([C@H]1C[C@@H](C)[C@H]2[C@H](O1)[C@H](O)[C@@]1(C)[C@@H]3CC[C@H]4C(C)(C)[C@@H](O[C@H]5CNCCO5)CC[C@@]45C[C@@]35CC[C@]21C)C(C)(C)O	Stable		91			1400	28	concentration at 6 h [12]: 320 nM; concentration at 6 h [13]: 192 nM; Kp at 6 h [14]: 1.67
CC(=O)OC[C@H]1C[C@@H](C)[C@H]2[C@H](O1)[C@H](O)[C@@]1(C)[C@@H]3CC[C@H]4C(C)(C)[C@@H](O[C@H]5CN(C6COC6)CCO5)CC[C@@]45C[C@@]35CC[C@]21C							0	Activity (CHO-2B7 [15]): 0%; Activity (CHO-2B7 [2]): 0%
CCO[C@@H]([C@H]1C[C@@H](C)[C@H]2[C@H](O1)[C@H](O)[C@@]1(C)[C@@H]3CC[C@H]4C(C)(C)[C@@H](O[C@H]5CN(CC(F)(F)F)CCO5)CC[C@@]45C[C@@]35CC[C@]21C)C(C)(C)O	Stable		2300					Activity (CHO-2B7 [16]): 44%
CCO[C@@H]([C@H]1C[C@@H](C)[C@H]2[C@H](O1)[C@H](O)[C@@]1(C)[C@@H]3CC[C@H]4C(C)(C)[C@@H](O[C@H]5CN(C)CCO5)CC[C@@]45C[C@@]35CC[C@]21C)C(C)(C)O	Stable	21	250	0.76	16	4500		
CCO[C@@H]([C@H]1C[C@@H](C)[C@H]2[C@H](O1)[C@H](O)[C@@]1(C)[C@@H]3CC[C@H]4C(C)(C)[C@@H](O[C@H]5CN(C6COC6)CCO5)CC[C@@]45C[C@@]35CC[C@]21C)C(C)(C)O	Stable		270			4600	94	concentration at 6 h [12]: 12 nM; concentration at 6 h [13]: 24 nM; Kp at 6 h [14]: 0.5
CCO[C@@H]([C@H]1C[C@@H](C)[C@H]2[C@H](O1)[C@H](O)[C@@]1(C)[C@@H]3CC[C@H]4C(C)(C)[C@@H](OC(=O)N5CCN(C)CC5)CC[C@@]45C[C@@]35CC[C@]21C)C(C)(C)O	Stable	95	68	0.13	12	5000		

Source: ChEMBL document CHEMBL2203235, “Optimization of a natural product-based class of γ-secretase modulators” (J Med Chem, 2012)
